Bioassay records: PubChem BioAssay, Broad Institute
miR-122 sensor: miR-122 inhibition in Huh7 cells; Huh7 miR-122 Renilla luciferase sensor, 48 h; neutral wells = 0, positive control = 100; activation (reporter increase), % at 12.5 µM; 340,000 compounds, 0.3% hits; AID 602342;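 active = mean replicate activation score at least 90 and every replicate individually at or above 90; inconclusive = only one of the two criteria met; inactive = neither criterion met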;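 note: higher luciferase means less miR-122 activity so hits act as miR-122 inhibitors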
Ecoli rRNA inh: selective bacterial rRNA inhibition in E. coli; E. coli WT GFP vs humanized-ribosome RFP mutants, fluorescence, 24 h; stronger effect = lower value; DMSO median 0, no signal -100; GFP signal change (wild-type ribosome), % (test concentration not listed); 350,000 compounds, 1.6% hits; AID 720706;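 active = significant combined selectivity score with lowered wild-type GFP, culture density cut under 30%, mutant RFP and density less affected; inactive = any of these conditions unmet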
E-selectin induc: E-selectin induction on HUVECs; HUVEC E-selectin immunofluorescence imaging; normalized: neutral wells 0, TNF-alpha wells 100; P16581; activation, % at 7.58 µM; 260,000 compounds, 0.37% hits;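 active = mean E-selectin-positive cell signal at least 10% of the positive control, reached in at least 60% of replicates, without over 20% cell loss; inconclusive = no rule given, readout overlaps actives, possibly toxicity-flagged; inactive = the rest, including those meeting only one limit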
Target sequence (P16581 whole entry, looked up): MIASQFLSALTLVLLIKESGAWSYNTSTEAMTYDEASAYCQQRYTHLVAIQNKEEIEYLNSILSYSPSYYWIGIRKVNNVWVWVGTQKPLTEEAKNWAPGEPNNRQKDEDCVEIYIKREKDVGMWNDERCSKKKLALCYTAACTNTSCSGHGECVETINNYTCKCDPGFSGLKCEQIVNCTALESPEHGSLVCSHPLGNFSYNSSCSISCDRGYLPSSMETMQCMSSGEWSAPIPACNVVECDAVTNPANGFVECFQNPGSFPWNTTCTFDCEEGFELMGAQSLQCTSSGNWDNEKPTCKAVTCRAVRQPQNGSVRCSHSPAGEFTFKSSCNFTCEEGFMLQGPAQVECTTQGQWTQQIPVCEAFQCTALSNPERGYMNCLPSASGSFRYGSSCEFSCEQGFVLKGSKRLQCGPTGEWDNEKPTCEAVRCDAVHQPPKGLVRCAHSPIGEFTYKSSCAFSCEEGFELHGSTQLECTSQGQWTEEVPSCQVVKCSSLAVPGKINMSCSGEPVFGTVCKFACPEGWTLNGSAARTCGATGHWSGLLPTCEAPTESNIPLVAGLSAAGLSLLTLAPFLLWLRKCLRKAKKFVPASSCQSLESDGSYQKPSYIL
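material = human umbilical vein endothelial cells (HUVEC), E-selectin induction | quantity = 3,000 cells/well | medium = EGM-2 growth medium on 0.1% gelatin-coated wells | technique = immunofluorescence imaging | read-out basis = % PE-positive cells | control set = TNF-alpha positive control, DMSO neutral control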
Cneo AK release: Cryptococcus neoformans lysis via adenylate kinase release; C. neoformans lysis, adenylate kinase release luminescence, 4 h; normalised: neutral wells 0, clomiphene wells 100; lysis activity, % at 15 µM; 360,000 compounds, 0.2% hits;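 active = mean lysis activity across replicates of at least 80%, whatever share of replicates individually reach that level; inactive = mean lysis activity below 80%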
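Material: C. neoformans cells | Amount: Yeast cell density of 5 × 10^6 cells/mL | Medium: Fresh YPD growth medium | Dosing: Single dose | Times: Static 4 h at 37 °C with compound, 1 h detection | Detection: AK luminescence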
DENV2 CPE: inhibitors of DENV2 cytopathic effect | DENV2-infected cells, cytopathic effect rescue, plate reader | CPE inhibition, % at 9.99 µM | 350,000 compounds, 1.7% hits | AID 651640; in the data active = CPE inhibition above about 20%, passing the limit was not always enough; inconclusive = no clear call, values can overlap the other calls; tested in BHK-21 cells
Hits are given with their value; n = inactive; u = inconclusive; x = not tested or not shown; ! = not confirmed by another sample. In the library only some 3.1% were active in any assay of this set; here they are far more common.

SMILES	miR-122 sensor	Ecoli rRNA inh	E-selectin induc	Cneo AK release	DENV2 CPE
CCOC(=O)C1CCN(C(=O)C2CC(=O)N(c3ccc4c(c3)OCCO4)C2)CC1 (centres undefined)	n	n	x	n	61
CC1(C)CC(NC(=O)COc2ccccc2Cl)CC(C)(C)N1	n	n	n	n	33
O=C(c1cccs1)N1CCN(c2nnc(-c3ccccc3)c3ccccc23)CC1	x	-28	x	x	x
C[C@@H]1CN([C@H](C)CO)C(=O)c2c(c3ccccc3n2C)-c2ccccc2CO[C@@H]1CN(C)C(=O)c1cc(Cl)cc(Cl)c1	x	n	n	x	59.6
O=C(Cc1ccccc1)N1CC[C@H]2[C@H](CO)Nc3ccc(C#Cc4cccc(F)c4)cc3[C@H]21	x	n	n	x	n
C[C@@H]1CN([C@@H](C)CO)C(=O)c2cccc(NS(=O)(=O)c3cn(C)cn3)c2O[C@@H]1CN(C)S(=O)(=O)c1cn(C)cn1	n	n	n	n	27
COc1ccc(NC(=O)Nc2ccc3c(c2)C(=O)N([C@@H](C)CO)C[C@H](C)[C@H](CN(C)Cc2ccc(Cl)c(Cl)c2)OCCCC[C@@H](C)O3)cc1	n	n	n	n	n
COc1ccc(N[C@@H]2CCN3C(=O)c4ccccc4[C@@H]3C[C@H]2O)cc1	x	n	n	n	n
COc1ccc(-n2c(-c3ccccc3)c[n+]3c2CCC3)cc1	n	n	n	n	n
COc1ccc2c3c(n(C)c2c1)[C@@H](CO)N(C(=O)NC(C)C)CC31CN(C(=O)NC(C)C)C1	x	n	n	x	n
CC(C)NC(=O)Nc1cccc2c1O[C@@H](CN(C)C(=O)NC(C)C)[C@H](C)CN(C)C2=O	x	n	x	x	x
C[C@@H]1CN([C@@H](C)CO)C(=O)c2cc(-c3ccc(C(=O)N(C)C)cc3)cnc2O[C@H]1CN(C)C(=O)CN(C)C	n	n	n	n	n
COc1cccc(/C=N/Nc2nc3ccccc3[nH]2)c1OC	x	-25	n	x	n
C[C@@H]1CCCCO[C@@H](CN(C)C(=O)Nc2ccc(C(F)(F)F)cc2)[C@H](C)CN([C@H](C)CO)C(=O)c2cc(NS(=O)(=O)c3cccs3)ccc2O1	n	n	n	n	n
O=[N+]([O-])c1ccc(C(O)C(CO)NC(=S)Nc2ccccc2)cc1 (centres undefined)	x	-44	x	x	n
O=C(CSc1ncn[nH]1)c1ccccc1	n	x	x	n	x
COc1cc(OC)c(S(=O)(=O)NCc2ccco2)cc1S(=O)(=O)NCc1ccco1	n	x	x	n	x
C[C@H]1CCCCO[C@@H](CN(C)S(=O)(=O)c2ccc(Cl)cc2)[C@@H](C)CN([C@@H](C)CO)C(=O)c2cc(NC(=O)CCC(F)(F)F)ccc2O1	n	n	n	n	x
Cc1cccc(N2CCN(C(=O)c3nn(C)c4c3CS(=O)(=O)c3ccccc3-4)CC2)c1C	n	n	x	n	36
CCCCCC(=O)NNC(=S)NC(=O)c1cccc([N+](=O)[O-])c1	n	x	x	n	x
OC[C@H]1Nc2ccc(C#Cc3ccc(F)cc3)cc2[C@@H]2[C@H]1CCN2Cc1nccs1	n	n	n	n	x
COc1cccc(C(=O)NC(=S)Nc2ccc(N3CCCC3)cc2)c1	n	x	x	n	x
CC1(C)COC(c2ccc(F)c([N+](=O)[O-])c2)=N1	x	n	x	x	34
CC(C)(C)CN1C(=O)C(=O)NC[C@@H]1CC1CCCCC1	x	x	n	x	n
COc1cccc(NC(=O)C2CCC(CNS(=O)(=O)c3cccc4cccnc34)CC2)c1 (centres undefined)	x	-26	n	n	n
SMILES	miR-122 sensor	Ecoli rRNA inh	E-selectin induc	Cneo AK release	DENV2 CPE
O=C(COc1cccc2ccccc12)NNC(=O)Nc1ccccc1	n	-33	x	n	x
CN(Cc1c(C(=O)N/N=C/c2ccc(O)cc2)nnn1-c1nonc1N)c1ccccc1	n	-27	n	n	n
Cc1ccc(S(=O)(=O)N[C@H]2CC[C@H](CCNC(=O)Cc3ccccn3)O[C@@H]2CO)cc1	x	n	n	n	n
C[C@@H]1CN([C@@H](C)CO)C(=O)c2cccc(NC(=O)Nc3ccccc3)c2O[C@@H]1CN(C)CC1CCCCC1	n	n	n	n	35.9
CC(C)(C)C(=O)c1c(N)[nH]c(C(=O)c2ccccc2)c1-c1ccc(Cl)cc1Cl	x	-30	x	x	n
O=S(=O)(c1ccc(Cl)cc1)N1CCN(Cc2c[nH]c3ccccc23)CC1	n	x	x	n	x
CN1CCN(C(=O)C[C@@H]2CC[C@@H]3[C@H](COC[C@@H](O)CN3Cc3cccc(Cl)c3)O2)CC1	n	n	n	n	30.8!
C[C@H](CO)N1C[C@H](C)[C@H](CN(C)S(C)(=O)=O)Oc2c(NC(=O)Nc3ccc(C(F)(F)F)cc3)cccc2C1=O	n	n	n	n	u
O=C1C(Sc2ccccc2)=C[C@@]2(O)CC[C@@H](O)[C@]1(Sc1ccccc1)[C@H]2O	x	-23	n	x	n
COc1ccccc1-c1ccc([C@H]2[C@@H](CO)N(C(=O)C3CCCC3)[C@H]2C#N)cc1	x	n	n	x	35.8
O=C(Nc1cccc(Cl)c1)OC1CCCCc2cccnc21 (centres undefined)	x	-24	n	x	n
CN(C)CC#Cc1ccc([C@@H]2[C@H](CO)N3CCCCN(C(=O)Nc4cc(F)ccc4F)C[C@@H]23)cc1	n	n	n	n	n
C=Cc1ccc(COC(=O)c2cn(CC)c3nc(C)ccc3c2=O)cc1	n	n	x	n	n
COc1ccc(S(=O)(=O)Nc2ccc3c(c2)C(=O)N([C@H](C)CO)C[C@H](C)[C@H](CN(C)C(=O)Nc2ccccc2)O3)cc1	n	n	n	90	n
COc1cc2cc(CCCOC(=O)CCCC(=O)O)oc(=O)c2cc1OC	n	n	n	n	38
Cc1ccc(C(=O)O/N=C(\N)c2ccccn2)cc1	n	n	x	n	29
O=C(C[C@H]1C=C[C@H](NC(=O)Nc2cc(F)ccc2F)[C@@H](CO)O1)NCCCN1CCOCC1	n	n	n	121	n
Cc1cc2oc(C(=O)N3CCN(Cc4ccccc4)CC3)c(C)c2cc1C	x	-46.3	x	x	n
O=C(c1ccccn1)N1C[C@@H]2[C@H](c3ccccc31)[C@@H](CO)N2C(=O)c1ccccn1	n	n	n	n	68.8
CO[C@H]1CN(C)C(=O)c2ccc(NC(=O)c3ccc(F)cc3)cc2OC[C@@H](C)N(C(=O)CN(C)C)C[C@H]1C	n	n	n	x	x
CO[C@@H]1CN(C)C(=O)c2ccc(NC(=O)c3cccc(F)c3)cc2OC[C@H](C)NC[C@@H]1C	n	n	n	n	24
O=C(C[C@H]1CC[C@H]2[C@@H](COC[C@H](O)CN2Cc2cccc(Cl)c2)O1)Nc1nccs1	n	n	n	114.5	n
COC(=O)CN1C(=S)N(Cc2ccccc2)C(=O)C1CC(=O)Nc1ccc(OC)cc1 (centres undefined)	n	x	x	x	x
C[C@H]1CCCCO[C@@H](CN(C)C(=O)Nc2cccc3ccccc23)[C@@H](C)CN([C@@H](C)CO)C(=O)c2cc(NC(=O)Cc3ccccc3)ccc2O1	n	n	n	n	83
COc1ccccc1-c1ccc([C@H]2[C@@H](CO)N[C@@H]2CNC(=O)C2CCCC2)cc1	x	n	n	x	24.9
O=C(/C=C/c1cn(CC(O)CN2CCCCC2)c2ccccc12)c1ccccc1 (centres undefined)	x	-38	x	x	27
O=c1c2sc3nc(N4CCOCC4)c4c(c3c2ncn1-c1ccccc1)CCCC4	n	n	n	n	n
